The text below walks through data of the RNAGym collection of RNA variant scans (doi:10.1002/anie.201605470).

B1: Osa-1-4 twister ribozyme (parent)
chain: CCGCCUAACACUGCCAAUGCCGGUCCCAAGCCCGGAUAAAAGUGGAGGGGGCGG

Variants of B1 are the subject of the data set. Description: self-cleavage, relative activity (ratio to wild type); higher = more cleavage; co-transcriptional. Put shortly: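 A DNA template was synthesised for a 54-nucleotide twister ribozyme from Oryza sativa, with 97 % wild-type base and 1 % of each other base at each of the 48 positions downstream of the cleavage site. The ribozyme cleaved itself co-transcriptionally during 2 h of in vitro transcription at 37 °C. Reverse transcription with a template-switching oligonucleotide, PCR amplification and deep sequencing followed, and cleavage status came from reads with or without upstream sequence. Relative activity is the fraction cleaved normalised to wild type.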
With A10U G19C, the self-cleavage came to 0.01.

As for A10U G19U, the self-cleavage was determined as 0.02.

Take A10U G19A: the self-cleavage was 0.05.

Consider A10U A28U, for which the self-cleavage turned out to be 0.05.

In the case of A10U A28G, the self-cleavage is 0.04.

Take A10U A28C: the self-cleavage was found to be 0.03.

For A10C G47C, the self-cleavage was determined as 0.02.

Consider A10C G47U, for which the self-cleavage amounted to 0.03.

A10C G47A: the self-cleavage came to 0.02.

Regarding A10G G49A, the self-cleavage amounted to 0.07.

On to A10G G49U, for which the self-cleavage is 0.09.

Consider A10G G49C, for which the self-cleavage amounted to 0.07.

Consider A10G U37G, for which the self-cleavage was found to be 0.87.

As for A10G U37A, the self-cleavage was determined as 0.67.

For A10G U37C, the self-cleavage was 0.95.

In the case of A10C G54U, the self-cleavage is 0.3.

Turning to A10C G54C, the self-cleavage turned out to be 0.14.

As for A10C G54A, the self-cleavage is 0.17.

For A10G G30C, the self-cleavage worked out at 0.07.

On to A10G G30A, for which the self-cleavage was 0.05.

A10G G30U: the self-cleavage is 0.05.

In the case of A10C C21A, the self-cleavage is 0.04.

With A10C C21G, the self-cleavage was found to be 0.01.

On to A10C C21U, for which the self-cleavage amounted to 0.06.

As for A10G C15U, the self-cleavage is 0.14.

For the variant A10G C15A, the self-cleavage was 0.17.

As to A10G C15G, the self-cleavage is 0.2.

Take A10G G53C: the self-cleavage came out at 0.07.

With A10G G53U, the self-cleavage stood at 0.22.

Consider A10G G53A, for which the self-cleavage worked out at 0.41.

On to A10G G13C, for which the self-cleavage stood at 0.03.

With A10G G13A, the self-cleavage stood at 0.08.

For the variant A10G G13U, the self-cleavage amounted to 0.04.

As to A10U C33U, the self-cleavage was determined as 0.04.

A10U C33G: the self-cleavage is 0.01.

For the variant A10U C33A, the self-cleavage turned out to be 0.02.

Consider A10C U37A, for which the self-cleavage amounted to 0.11.

Consider A10C U37G, for which the self-cleavage was 0.11.

As to A10C U37C, the self-cleavage turned out to be 0.09.

In the case of A10G U43C, the self-cleavage was 0.96.

On to A10G U43G, for which the self-cleavage came out at 0.3.

A10G U43A: the self-cleavage was determined as 0.79.

On to A10C C15A, for which the self-cleavage came out at 0.08.

With A10C C15U, the self-cleavage stood at 0.04.

For A10C C15G, the self-cleavage came out at 0.04.

In the case of A10C C26A, the self-cleavage is 0.03.

As to A10C C26G, the self-cleavage is 0.03.

With A10C C26U, the self-cleavage stood at 0.03.

Regarding A10C G53C, the self-cleavage was 0.02.

In the case of A10C G53A, the self-cleavage was 0.11.

As to A10C G53U, the self-cleavage was determined as 0.06.

A10C G22A: the self-cleavage is 0.05.

Turning to A10C G22C, the self-cleavage is 0.02.

As to A10C G22U, the self-cleavage was 0.03.

As for A10C G42C, the self-cleavage stood at 0.02.

Take A10C G42U: the self-cleavage amounted to 0.01.

As to A10C G42A, the self-cleavage was 0.03.

Turning to A10G A28C, the self-cleavage worked out at 0.63.

For A10G A28G, the self-cleavage came out at 0.15.

A10G A28U: the self-cleavage was determined as 0.43.

For the variant A10G C26G, the self-cleavage was determined as 0.18.

For the variant A10G C26U, the self-cleavage was 0.5.

Turning to A10G C26A, the self-cleavage worked out at 0.04.

On to A10U A36C, for which the self-cleavage stood at 0.03.

For A10U A36U, the self-cleavage stood at 0.04.

Turning to A10U A36G, the self-cleavage worked out at 0.05.

As to A10C U24G, the self-cleavage is 0.02.

In the case of A10C U24A, the self-cleavage stood at 0.02.

A10C U24C: the self-cleavage is 0.04.

For the variant A10G G48U, the self-cleavage is 0.06.

With A10G G48A, the self-cleavage was 0.07.

With A10G G48C, the self-cleavage is 0.06.

A10U C32U: the self-cleavage stood at 0.02.

In the case of A10U C32G, the self-cleavage came to 0.04.

Take A10U C32A: the self-cleavage was 0.01.

Regarding A10C C9G, the self-cleavage was 0.07.

For A10C C9U, the self-cleavage turned out to be 0.06.

Consider A10C C52U, for which the self-cleavage amounted to 0.11.

Regarding A10C C52G, the self-cleavage was 0.11.

Consider A10C C52A, for which the self-cleavage worked out at 0.06.

Turning to A10G G51U, the self-cleavage turned out to be 0.18.

As to A10G G51C, the self-cleavage was 0.08.

For A10G G51A, the self-cleavage was determined as 0.28.

For the variant A10U C52U, the self-cleavage was 0.05.

Regarding A10U C52G, the self-cleavage is 0.07.

With A10U C52A, the self-cleavage turned out to be 0.04.

In the case of A10G C9U, the self-cleavage was determined as 0.77.

Consider A10G C9G, for which the self-cleavage amounted to 0.41.

As for A10G C9A, the self-cleavage amounted to 0.57.

A10C G50U: the self-cleavage amounted to 0.04.

As to A10C G50C, the self-cleavage came to 0.04.

For A10C G50A, the self-cleavage turned out to be 0.11.

Regarding A10G G47C, the self-cleavage was 0.07.

On to A10G G47A, for which the self-cleavage was found to be 0.13.

Turning to A10G G47U, the self-cleavage was 0.12.

On to A10G A36U, for which the self-cleavage turned out to be 0.94.

For the variant A10G A36G, the self-cleavage was 0.86.

For the variant A10G A36C, the self-cleavage was found to be 0.26.

Turning to A10G G45C, the self-cleavage is 0.06.

As for A10G G45A, the self-cleavage stood at 0.17.

Regarding A10G G45U, the self-cleavage is 0.1.

As for A10G C32G, the self-cleavage was 0.15.

Turning to A10G C32U, the self-cleavage is 0.1.

Consider A10G C32A, for which the self-cleavage came out at 0.07.

A10G C31G: the self-cleavage came out at 0.1.

In the case of A10G C31U, the self-cleavage worked out at 0.36.

Turning to A10G C31A, the self-cleavage came to 0.05.

As for A10G A7C, the self-cleavage stood at 0.06.

Regarding A10G A7U, the self-cleavage came to 0.09.

On to A10G A7G, for which the self-cleavage came to 0.39.

As to A10U C14U, the self-cleavage is 0.04.

For A10U C14G, the self-cleavage worked out at 0.03.

For A10U C14A, the self-cleavage stood at 0.02.

Consider A10C G44U, for which the self-cleavage was 0.22.

Consider A10C G44A, for which the self-cleavage was 0.06.

With A10C G44C, the self-cleavage turned out to be 0.16.

A10G G42C: the self-cleavage stood at 0.12.

Turning to A10G G42A, the self-cleavage is 0.22.

A10G G42U: the self-cleavage is 0.06.

As for A10G A40C, the self-cleavage turned out to be 0.08.

Turning to A10G A40G, the self-cleavage amounted to 0.34.

For the variant A10G A40U, the self-cleavage worked out at 0.27.

A10G C11G: the self-cleavage worked out at 0.12.

For the variant A10G C11A, the self-cleavage is 0.38.

For the variant A10G C11U, the self-cleavage was 0.8.

Turning to A10C G35C, the self-cleavage was found to be 0.03.

Consider A10C G35A, for which the self-cleavage is 0.07.

On to A10C G35U, for which the self-cleavage was 0.04.

With A10G A17G, the self-cleavage is 0.64.

As to A10G A17C, the self-cleavage turned out to be 0.44.

Regarding A10G A17U, the self-cleavage stood at 0.85.

With A10G G35C, the self-cleavage turned out to be 0.13.

As for A10G G35U, the self-cleavage was found to be 0.4.

On to A10G G35A, for which the self-cleavage was 0.41.

Regarding A10U A16U, the self-cleavage was determined as 0.06.

As to A10U A16C, the self-cleavage is 0.03.

Consider A10U A16G, for which the self-cleavage was 0.06.

In the case of A10C G45A, the self-cleavage turned out to be 0.02.

As for A10C G45C, the self-cleavage turned out to be 0.02.

As for A10C G45U, the self-cleavage is 0.02.

On to A10C C31U, for which the self-cleavage is 0.03.

In the case of A10C C31G, the self-cleavage was 0.03.

In the case of A10C C31A, the self-cleavage was 0.02.

As to A10C C11U, the self-cleavage amounted to 0.51.

Turning to A10C C11G, the self-cleavage is 0.04.

Take A10C C11A: the self-cleavage is 0.1.

For the variant A10U A7U, the self-cleavage is 0.03.

A10U A7G: the self-cleavage was found to be 0.08.

Regarding A10U A7C, the self-cleavage turned out to be 0.02.

Turning to A10U A46C, the self-cleavage turned out to be 0.02.

For the variant A10U A46G, the self-cleavage was 0.

With A10U A46U, the self-cleavage is 0.03.

On to A10G C25U, for which the self-cleavage was 0.4.

For A10G C25G, the self-cleavage is 0.08.

As for A10G C25A, the self-cleavage worked out at 0.07.

On to A10G A46G, for which the self-cleavage is 0.08.

On to A10G A46U, for which the self-cleavage came out at 0.11.

In the case of A10G A46C, the self-cleavage is 0.06.

On to A10U C21G, for which the self-cleavage amounted to 0.02.

With A10U C21U, the self-cleavage worked out at 0.07.

A10U C21A: the self-cleavage is 0.03.

For the variant A10U C25A, the self-cleavage is 0.03.

A10U C25U: the self-cleavage is 0.05.

Turning to A10U C25G, the self-cleavage was found to be 0.02.

For the variant A10C U18G, the self-cleavage is 0.24.

On to A10C U18A, for which the self-cleavage was 0.08.

In the case of A10C U18C, the self-cleavage is 0.07.
